The IC50 is the midpoint of a concentration-inhibition curve. What is called remaining activity is what remains of the control signal, in per cent. For orientation: inhibition means how much of the control response was suppressed. Broadly, the GI50 is the concentration at which growth is held to half of that of the control.

One assay concerns the target T1, HDAC8 (Homo sapiens, UniProt Q9BY41).
T1 sequence (Q9BY41 1-377): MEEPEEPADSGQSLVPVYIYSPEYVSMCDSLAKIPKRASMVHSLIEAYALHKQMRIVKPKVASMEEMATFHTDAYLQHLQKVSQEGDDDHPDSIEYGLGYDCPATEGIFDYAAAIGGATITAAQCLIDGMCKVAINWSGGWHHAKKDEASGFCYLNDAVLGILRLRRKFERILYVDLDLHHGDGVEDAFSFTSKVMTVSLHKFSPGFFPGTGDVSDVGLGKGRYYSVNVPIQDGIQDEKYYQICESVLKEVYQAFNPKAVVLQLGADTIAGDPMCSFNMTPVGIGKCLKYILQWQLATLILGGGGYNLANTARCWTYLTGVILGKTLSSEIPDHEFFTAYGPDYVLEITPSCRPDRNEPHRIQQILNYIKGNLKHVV
Put plainly: HDAC-Glo inhibitor testing with recombinant HDAC8. Format: biochemical. The settings on record: for remaining activity at 100 µM: read-out: HDAC8 activity remaining.

In another assay the target is T2, HDAC6 (Homo sapiens, UniProt Q9UBN7).
T2 sequence (Q9UBN7 1-1215): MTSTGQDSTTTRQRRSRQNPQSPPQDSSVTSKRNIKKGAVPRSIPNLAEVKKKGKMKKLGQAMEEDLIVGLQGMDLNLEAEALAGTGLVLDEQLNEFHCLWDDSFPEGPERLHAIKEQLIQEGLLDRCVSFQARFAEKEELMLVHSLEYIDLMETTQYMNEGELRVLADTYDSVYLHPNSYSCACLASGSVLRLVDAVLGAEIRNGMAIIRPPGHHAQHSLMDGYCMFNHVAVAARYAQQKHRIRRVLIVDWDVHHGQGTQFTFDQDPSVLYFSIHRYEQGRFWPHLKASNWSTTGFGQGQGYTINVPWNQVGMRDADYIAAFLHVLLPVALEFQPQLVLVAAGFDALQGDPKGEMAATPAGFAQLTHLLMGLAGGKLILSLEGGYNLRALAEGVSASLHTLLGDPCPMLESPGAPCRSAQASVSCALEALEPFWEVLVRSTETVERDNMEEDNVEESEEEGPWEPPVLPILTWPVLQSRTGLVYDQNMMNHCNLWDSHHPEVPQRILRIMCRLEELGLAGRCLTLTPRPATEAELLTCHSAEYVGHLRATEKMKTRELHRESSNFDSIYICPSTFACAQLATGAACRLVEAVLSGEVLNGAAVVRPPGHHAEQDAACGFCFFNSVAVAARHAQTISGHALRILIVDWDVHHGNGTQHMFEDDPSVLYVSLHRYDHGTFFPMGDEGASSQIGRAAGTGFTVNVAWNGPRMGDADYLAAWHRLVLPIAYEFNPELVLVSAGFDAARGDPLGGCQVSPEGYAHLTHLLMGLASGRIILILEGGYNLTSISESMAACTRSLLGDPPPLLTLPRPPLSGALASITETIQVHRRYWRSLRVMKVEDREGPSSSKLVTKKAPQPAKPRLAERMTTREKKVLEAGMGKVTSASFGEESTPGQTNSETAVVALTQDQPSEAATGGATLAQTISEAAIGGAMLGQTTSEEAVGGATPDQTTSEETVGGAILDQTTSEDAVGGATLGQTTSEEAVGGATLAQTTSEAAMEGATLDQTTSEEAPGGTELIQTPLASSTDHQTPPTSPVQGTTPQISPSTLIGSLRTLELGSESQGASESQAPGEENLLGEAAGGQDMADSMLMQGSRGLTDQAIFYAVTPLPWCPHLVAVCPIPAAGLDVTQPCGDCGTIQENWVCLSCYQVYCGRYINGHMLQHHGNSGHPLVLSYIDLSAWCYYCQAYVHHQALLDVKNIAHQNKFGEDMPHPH
Put plainly: HDAC-Glo inhibitor testing with recombinant HDAC6. Format: biochemical.

Assay [1] relates to NCI sixty human tumor cell line panel. Put plainly: NCI sixty human tumor cell line panel, single dose 10 μM. Format: cell-based. The settings on record: Homo sapiens; for activity at 10 µM: read-out: Mean % growth at 10 μM.
The next assay addresses HDAC2 (Homo sapiens, UniProt Q92769). Put plainly: HDAC-Glo inhibitor testing with recombinant HDAC2. Format: biochemical.
The next assay concerns the target HDAC1 (Homo sapiens, UniProt Q13547). Put plainly: HDAC-Glo inhibitor testing with recombinant HDAC1. Format: biochemical.
In the next assay the target is HDAC3 (Homo sapiens, UniProt O15379). Put plainly: HDAC-Glo inhibitor testing with recombinant HDAC3. Format: biochemical.
The test system of assay [2] is mitotic spindle of HeLaM cells. Format: cell-based. As to conditions: compound 10 μM + MG132 + ZM447439 (DMSO+MG132+ZM447439 3%).
For a further assay, the system named is NCI 60 cancer cell lines. Put plainly: NCI dose response assay. Format: cell-based, human.
Assay [3] has as its system histone H3 acetylation and tubulin acetylation in HCT116 cells. Put plainly: Western blot of histone H3 and tubulin acetylation in HCT116 cells. The settings on record: HCT116, 24 h, IPEs up to highest concentration 25 μM. Format: cell-based, human. The essentials:
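HCT116 cells (2 × 10^6 per T-25 flask) adhered overnight, then given test compound at 1, 10 or 25 μM, or DMSO, for 24 h. Lysed in RIPA; protein measured by BCA. Acetyl-histone H3 and acetyl-tubulin immunoblotted, detected with fluorescent secondary antibodies on an Odyssey scanner.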
(In western blotting, separated proteins are transferred to a membrane and probed.)

Another assay concerns HCT 116 cells. Put plainly: MTS reduction assay, antiproliferative activity on HCT 116. As to conditions: Homo sapiens, HCT-116, 96 h. Format: cell-based. The method in brief: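 HCT116 cells grown in McCoy's 5A with 10% FBS (37 °C, 5% CO2), seeded at 3 × 10^3/well in triplicate and left to adhere overnight. Exposed to test compound at 0.01–100 μM, or DMSO, for 96 h. MTS reagent added for 2 h at 37 °C; absorbance read at 490 nm. Curves of log(concentration) vs response fitted with a variable Hill slope.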

In assay [4] the target is tubulin heterodimers, purified from porcine brain (Sus scrofa, UniProt P02554). Put plainly: Turbidity-based tubulin polymerization assay. Format: biochemical. As to conditions: 10 μM compound, 37 °C, exponential phase (DMSO 10 mOD/min).
Another assay deals with HeLaM cells. Put plainly: Flow cytometry cell cycle analysis. Format: cell-based. The method in brief: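 5 × 10^5 HeLaM cells plated, treated next day with test compound or DMSO for 24, 48 or 72 h. All cells (floating and attached) collected and fixed in 70% ethanol (final). […] 10 μg/ml, 30 min, 37 °C, then propidium iodide in PBS + 2% FBS. SubG1 gated; subG1 excluded before modeling live-cell cycle distribution.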
Background: Flow cytometry measures light scatter and fluorescence of single cells or particles in a stream.

Chain of HDAC3 (O15379 whole entry): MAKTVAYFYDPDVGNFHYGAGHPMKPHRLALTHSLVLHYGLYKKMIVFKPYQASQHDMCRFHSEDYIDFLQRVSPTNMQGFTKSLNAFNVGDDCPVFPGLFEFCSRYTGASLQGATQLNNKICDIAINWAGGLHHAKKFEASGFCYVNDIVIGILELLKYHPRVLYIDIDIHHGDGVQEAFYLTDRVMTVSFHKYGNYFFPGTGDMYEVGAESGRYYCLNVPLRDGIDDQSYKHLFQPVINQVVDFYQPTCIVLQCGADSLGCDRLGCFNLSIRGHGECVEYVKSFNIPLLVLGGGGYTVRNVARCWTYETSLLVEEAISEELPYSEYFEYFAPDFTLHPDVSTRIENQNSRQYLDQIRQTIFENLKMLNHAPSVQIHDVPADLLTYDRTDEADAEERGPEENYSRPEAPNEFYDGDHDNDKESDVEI
Chain of HDAC3 (Q9Y618 395-489 partner limits assumed): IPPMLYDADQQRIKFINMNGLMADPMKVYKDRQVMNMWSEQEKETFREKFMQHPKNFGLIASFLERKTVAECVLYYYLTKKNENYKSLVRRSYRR
Chain of HDAC1 (Q13547 whole entry): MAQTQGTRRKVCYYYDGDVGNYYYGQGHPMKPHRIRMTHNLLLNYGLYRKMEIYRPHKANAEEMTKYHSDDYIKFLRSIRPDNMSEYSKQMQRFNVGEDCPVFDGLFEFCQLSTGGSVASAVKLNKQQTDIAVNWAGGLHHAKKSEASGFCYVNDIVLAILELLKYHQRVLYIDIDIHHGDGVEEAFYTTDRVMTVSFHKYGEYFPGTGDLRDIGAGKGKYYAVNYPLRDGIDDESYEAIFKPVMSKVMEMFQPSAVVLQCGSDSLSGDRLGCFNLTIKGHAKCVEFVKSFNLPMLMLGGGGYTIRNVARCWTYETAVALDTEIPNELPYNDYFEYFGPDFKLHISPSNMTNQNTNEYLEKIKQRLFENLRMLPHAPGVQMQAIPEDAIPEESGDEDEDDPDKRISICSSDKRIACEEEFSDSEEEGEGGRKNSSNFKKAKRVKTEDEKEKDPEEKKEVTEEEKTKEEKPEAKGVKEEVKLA
Chain of HDAC2 (Q92769 whole entry): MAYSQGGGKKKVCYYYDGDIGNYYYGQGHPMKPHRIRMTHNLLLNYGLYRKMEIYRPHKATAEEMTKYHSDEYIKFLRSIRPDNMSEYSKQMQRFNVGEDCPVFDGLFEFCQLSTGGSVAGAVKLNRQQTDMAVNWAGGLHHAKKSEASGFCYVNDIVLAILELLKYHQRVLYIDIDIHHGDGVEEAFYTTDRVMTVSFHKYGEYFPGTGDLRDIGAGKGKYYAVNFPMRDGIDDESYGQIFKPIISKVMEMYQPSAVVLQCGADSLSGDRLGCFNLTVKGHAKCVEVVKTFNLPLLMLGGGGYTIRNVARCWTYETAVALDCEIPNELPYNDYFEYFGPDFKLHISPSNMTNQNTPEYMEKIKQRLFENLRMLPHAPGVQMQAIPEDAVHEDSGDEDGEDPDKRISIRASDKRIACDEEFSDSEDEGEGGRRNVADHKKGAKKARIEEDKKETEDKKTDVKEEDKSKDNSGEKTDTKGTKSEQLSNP
Chain of tubulin heterodimers, purified from porcine brain (P02554 whole entry): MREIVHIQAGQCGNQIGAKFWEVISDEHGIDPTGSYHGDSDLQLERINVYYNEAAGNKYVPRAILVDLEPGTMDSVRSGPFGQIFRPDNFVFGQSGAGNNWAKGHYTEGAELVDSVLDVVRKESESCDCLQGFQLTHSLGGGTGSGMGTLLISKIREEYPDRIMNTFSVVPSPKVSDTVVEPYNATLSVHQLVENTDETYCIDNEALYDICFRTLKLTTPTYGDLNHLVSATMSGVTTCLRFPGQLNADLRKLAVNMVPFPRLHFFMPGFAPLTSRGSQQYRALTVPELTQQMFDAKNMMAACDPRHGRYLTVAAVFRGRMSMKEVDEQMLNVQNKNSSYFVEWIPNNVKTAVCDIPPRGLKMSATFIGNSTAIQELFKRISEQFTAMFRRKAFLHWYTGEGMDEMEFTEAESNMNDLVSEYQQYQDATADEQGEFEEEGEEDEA
Chain of tubulin heterodimers, purified from porcine brain (P02550 whole entry partner): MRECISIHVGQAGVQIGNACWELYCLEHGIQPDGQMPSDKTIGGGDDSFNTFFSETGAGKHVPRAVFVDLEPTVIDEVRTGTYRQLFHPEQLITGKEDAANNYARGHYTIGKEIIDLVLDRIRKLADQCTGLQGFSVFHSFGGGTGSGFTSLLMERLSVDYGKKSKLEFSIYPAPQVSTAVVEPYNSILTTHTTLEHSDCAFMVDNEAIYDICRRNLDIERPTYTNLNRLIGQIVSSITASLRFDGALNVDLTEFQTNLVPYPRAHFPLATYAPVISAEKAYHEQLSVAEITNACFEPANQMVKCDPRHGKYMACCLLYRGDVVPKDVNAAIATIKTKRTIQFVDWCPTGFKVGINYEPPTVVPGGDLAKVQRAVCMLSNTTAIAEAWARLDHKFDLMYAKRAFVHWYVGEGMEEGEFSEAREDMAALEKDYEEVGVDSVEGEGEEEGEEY

Turning to `Cn1ccnc1C(=O)/C=C/c1ccc(CC(=O)Nc2c(F)c(F)c(F)c(F)c2F)cc1` [IPE-25, (E)-2-(4-(3-(1-methyl-1H-imidazol-2-yl)-3-oxoprop-1-en-1-yl)phenyl)-N-(perfluorophenyl)acetamide], the IC50 at HDAC8 turned out to be 9 ± 0.5 µM; on HDAC6, 8.6 ± 4.9 µM; at HDAC2, 8.9 ± 0.6 µM; at HDAC1, 12 ± 1 µM; on HDAC3 it was 16 ± 1 µM. For the same compound, the activity at 10 µM in [1] stood at 61.4%.

`Cn1ccnc1C(=O)/C=C/c1ccc(CC(=O)Nc2ccc(S(F)(F)(F)(F)F)cc2)cc1` [IPE-22, (E)-2-(4-(3-(1-Methyl-1H-imidazol-2-yl)-3-oxoprop-1-en-1-yl)phenyl)-N-(4-(pentafluoro-λ^6-sulfanyl)phenyl)acetamide]: the spindle collapse result in assay [2] is “phenotype was reproduced”. Also, the IC50 is 3 ± 0.2 µM on HDAC8; greater than 200 µM on HDAC6; greater than 200 µM at HDAC2; greater than 200 µM at HDAC1; greater than 200 µM on HDAC3. Also, the “fold selectivity for HDAC8 compared to the other isoforms” value at HDAC8 (from IC50 values, other isoforms >200 μM) is no less than 67 fold. In addition, at HDAC8, the remaining activity at 100 µM lay within 20 to 60%. Also, the activity at 10 µM in [1] is -18.8%. The inhibition at 10 µM in [1] (read-out: growth inhibition at 10 μM) stood at 100%. Moreover, the “GI50, all leukemia cell lines” value in the assay with NCI 60 cancer cell lines was “upper nanomolar”.

As to `Cn1ccnc1C(=O)/C=C/c1ccc(CC(=O)Nc2ccc(F)cc2)cc1` [IPE-19, (E)-N-(4-Fluorophenyl)-2-(4-(3-(1-methyl-1H-imidazol-2-yl)-3-oxoprop-1-en-1-yl)phenyl)acetamide], the “global histone H3 acetylation and tubulin acetylation” value in assay [3] is listed as “no increase in global histone acetylation or tubulin acetylation”. Besides, in the assay with HCT 116 cells, the GI50 stood at 6.56 µM. Also, the activity at 10 µM in assay [1] stood at 33.1%.

As for `CC(=O)O[C@H]1C(=O)[C@@]2(C)[C@H]([C@H](OC(=O)c3ccccc3)[C@]3(O)C[C@H](OC(=O)[C@H](O)[C@@H](NC(=O)c4ccccc4)c4ccccc4)C(C)=C1C3(C)C)[C@]1(OC(C)=O)CO[C@@H]1C[C@@H]2O` [Taxol, reference compound], the “Vmax of tubulin polymerization” value in [4] is recorded as “higher Vmax than DMSO”.

In the case of `Nc1ccccc1NC(=O)c1ccc(CNC(=O)OCc2cccnc2)cc1` [MS275, reference compound], in assay [3], the “global histone H3 acetylation and tubulin acetylation” value is recorded as “dramatically increased”.

For `Cn1ccnc1C(=O)/C=C/c1ccc(CC(=O)Nc2ccc(Br)cc2)cc1` [IPE-18, (E)-N-(4-Bromophenyl)-2-(4-(3-(1-methyl-1H-imidazol-2-yl)-3-oxoprop-1-en-1-yl)phenyl)acetamide], the IC50 at HDAC8, on HDAC6, on HDAC2, on HDAC1 and on HDAC3 was greater than 100 µM in each case. In addition, the activity at 10 µM in [1] stood at 19.9%.

Take `O=C(CCCCCCC(=O)Nc1ccccc1)NO` [SAHA, reference compound]: in [3], the “global histone H3 acetylation and tubulin acetylation” value is on record as “dramatically increased”. Moreover, the spindle collapse result in assay [2] was “did not produce the same aberrant spindle”. Also, the “cells in G2/M” value with HeLaM cells (48 hours, subG1 excluded (DMSO 10%)) worked out at 8.2%. For the same compound, in the assay on HeLaM cells (72 hr post treatment (DMSO 14%)), the subG1 population amounted to 37%.

For `Cn1ccnc1C(=O)/C=C/c1ccc(CC(=O)Nc2cc(C(F)(F)F)cc(C(F)(F)F)c2)cc1` [IPE-26, (E)-N-(3,5-bis(trifluoromethyl)phenyl)-2-(4-(3-(1-methyl-1H-imidazol-2-yl)-3-oxoprop-1-en-1-yl)phenyl)acetamide], the IC50 at HDAC8 is 15 ± 1 µM; on HDAC6, greater than 100 µM; at HDAC2, greater than 100 µM; on HDAC1 it was greater than 200 µM; at HDAC3, greater than 200 µM. Also, the remaining activity at 100 µM at HDAC8 is 20 to 60%. In addition, the activity at 10 µM in [1] amounted to 69%.

Turning to `Cn1ccnc1C(=O)/C=C/c1ccc(CC(=O)Nc2ccccc2)cc1` [IPE-16, (E)-2-(4-(3-(1-Methyl-1H-imidazol-2-yl)-3-oxoprop-1-en-1-yl)phenyl)-N-phenylacetamide], the “global histone H3 acetylation and tubulin acetylation” value in [3] is “no increase in global histone acetylation or tubulin acetylation”. Also, it took 5.91 µM to inhibit growth with HCT 116 cells by half (GI50). The spindle collapse entry in [2] is reported as “phenotype was reproduced”. Moreover, the activity at 10 µM in assay [1] was 15.9%.

In the case of `Cn1ccnc1C(=O)/C=C/c1ccc(CC(=O)Nc2cc(F)c(F)c(F)c2)cc1` [IPE-24, (E)-2-(4-(3-(1-methyl-1H-imidazol-2-yl)-3-oxoprop-1-en-1-yl)phenyl)-N-(3,4,5-trifluorophenyl)acetamide], the IC50 at HDAC8 was 13 ± 1 µM; at HDAC6, greater than 200 µM; at HDAC2 it was greater than 200 µM; on HDAC1, greater than 200 µM; at HDAC3 it was greater than 200 µM. In addition, the remaining activity at 100 µM at HDAC8 was in the range of 20 to 60%. Moreover, in assay [1], the activity at 10 µM came to 22.7%. The “GI50, all leukemia cell lines” value in the assay with NCI 60 cancer cell lines is reported as “upper nanomolar”.

With `C#Cc1ccc(NC(=O)Cc2ccc(/C=C/C(=O)c3nccn3C)cc2)cc1` [IPE-27, (E)-N-(4-Ethynylphenyl)-2-(4-(3-(1-methyl-1H-imidazol-2-yl)-3-oxoprop-1-en-1-yl)phenyl)acetamide], the IC50 is 12 ± 1 µM on HDAC8; greater than 100 µM on HDAC6; greater than 100 µM on HDAC2; greater than 100 µM on HDAC1; greater than 100 µM on HDAC3. At HDAC8, the remaining activity at 100 µM was 20 to 60%. Moreover, in [1], the activity at 10 µM was 53.5%.

In the case of `Cc1ccc(NC(=O)Cc2ccc(/C=C/C(=O)c3ncc[nH]3)cc2)cc1` [IPE-3, (E)-2-(4-(3-(1H-Imidazol-2-yl)-3-oxoprop-1-en-1-yl)phenyl)-N-(p-tolyl)acetamide], in the assay on HCT 116 cells, the GI50 is 6.85 µM. Besides, the activity at 10 µM in [1] was determined as 41.3%.

As for `O=C(Cc1ccc(/C=C/C(=O)c2ncc[nH]2)cc1)Nc1ccc(Br)cc1` [IPE-9, (E)-2-(-4(3-(1H-imidazol-2-yl)-3-oxoprop-1-en-1-yl)phenyl)-N-(4-bromophenyl)acetamide], the activity at 10 µM in assay [1] amounted to 17.9%. The “GI50, all but two of the cell lines each in the leukemia and colon cancer panels” value in the assay with NCI 60 cancer cell lines is listed as “sub-micromolar”.

The record behind these values is publication PMC8530978 (Bioorganic chemistry, 2021).
